A word on the half-life: it is the time needed for the level to fall by half in the phase considered. A word on the IC50: it is the concentration at which inhibition is half-maximal.

Series [1] can be described thus: Lipophilicity, log K of the compound. Conditions: RP-HPLC capacity factor, C18 column, methanol mobile phase. The series is classed as physicochemical. A digest of the protocol: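 Lipophilicity measured by RP-HPLC as capacity factor k, reported as log k.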
Series [2] in a line: Half life in aqueous buffer solutions at pH 7 by HPLC analysis. It counts as ADME. Conditions: aqueous buffer solution.
A short description of series [3]: Half life in aqueous buffer solutions at pH 7.4 by HPLC analysis. It counts as ADME. Conditions: aqueous buffer solution.
The nature of series [4]: Chemical stability of the compound in aqueous buffer solutions at acidic pH by HPLC analysis. The series is classed as physicochemical.
The target of series [5] is Photosystem II protein D1 (Spinacia oleracea, UniProt P69560). Kind of series: Inhibition of photosystem II in Spinacia oleracea (spinach) chloroplasts assessed as reduction of photosynthetic electron transport. In outline: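 PET in spinach chloroplasts read spectrophotometrically as DCPIP photoreduction in a chloroplast suspension at pH 7.2. Read within 2 min after adding the carbamate solution in DMSO. IC50 is the molar concentration giving a 50% decrease in activity relative to the untreated control.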

Series [6] concerns the target Photosystem II protein D1 (Spinacia oleracea) (UniProt P69560). Description: Inhibition of photosystem II in Spinacia oleracea (spinach) chloroplasts assessed as restoration of photosynthetic electron transport relative to control in presence of DPC. Also on record: scale not given: the % may be the effect or the level left. In outline:
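Spinach chloroplasts were first treated with the carbamate, then given the artificial PS 2 donor 1,5-diphenylcarbazide (DPC). PET activity was then measured and expressed as % of the untreated control.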

For `CCCCCCCCCCNC(=O)Oc1ccc(Cl)cc1C(=O)Nc1ccc(Cl)c(Cl)c1`, the “log K” value in series [1] is 1.0894. Moreover, the results for the half-life in series [2] and in series [3] were 64 h and 43 h, respectively. Moreover, the Stability result in series [4] is reported as “Stable”.

`CCCCCCCNC(=O)Oc1ccc(Cl)cc1C(=O)Nc1ccc(Cl)cc1`: the “log K” value in series [1] stood at 0.7872. For the same molecule, in series [5], the IC50 was found to be 7.1 µM. Further, the figures for the half-life in series [2] and in series [3] were 64 h and 43 h, respectively. Besides, the Stability result in series [4] was “Stable”.

Regarding `CCCCCCNC(=O)Oc1ccc(Cl)cc1C(=O)Nc1ccc(Cl)c(Cl)c1`, the “log K” value in series [1] turned out to be 1.0611. The IC50 in series [5] worked out at 144 µM. Further, in series [4], the Stability entry is given as “Stable”.

Regarding `CCNC(=O)Oc1ccc(Cl)cc1C(=O)Nc1ccc(Cl)c(Cl)c1`, the “log K” value in series [1] came out at 1.0234. The IC50 in series [5] was found to be 82.3 µM. Moreover, the half-life in series [2] is 64 h; in series [3] it was 43 h. The Stability entry in series [4] is recorded as “Stable”.

`CCCCCCNC(=O)Oc1ccc(Cl)cc1C(=O)Nc1cccc(Cl)c1`: the “log K” value in series [1] was found to be 0.7758. Also, the IC50 in series [5] is 5.3 µM. Also, the half-life in series [2] is 64 h; in series [3] it was 43 h. Moreover, the Stability result in series [4] is “Stable”.

With `CCCCCNC(=O)Oc1ccc(Cl)cc1C(=O)Nc1ccc(Cl)cc1`, in series [1], the “log K” value is listed as 0.7838. In addition, the IC50 in series [5] was 6.3 µM. In addition, the half-life in series [2] is 64 h; in series [3], 43 h. Further, the Stability result in series [4] is reported as “Stable”.

As to `CCCCCCCCCNC(=O)Oc1ccc(Cl)cc1C(=O)Nc1cccc(Cl)c1`, in series [1], the “log K” value turned out to be 0.7837. Moreover, in series [5], the IC50 is 15.4 µM. For the same molecule, the half-life in series [2] is 64 h; in series [3], 43 h. Further, the Stability result in series [4] is recorded as “Stable”.

As to `CCCCCCCCCCNC(=O)Oc1ccc(Cl)cc1C(=O)Nc1cccc(Cl)c1`, the “log K” value in series [1] came out at 0.7873. Further, the IC50 in series [5] came out at 15.8 µM. Moreover, the half-life in series [2] is 64 h; in series [3] it was 43 h. Besides, in series [4], the Stability result is given as “Stable”.

Regarding `CCCCCCCCCCNC(=O)Oc1ccc(Cl)cc1C(=O)Nc1ccc(Cl)cc1`, the “log K” value in series [1] worked out at 0.7942. In addition, the IC50 in series [5] is 8.4 µM. In addition, the half-life in series [2] was 64 h; in series [3], 43 h. For the same molecule, the Stability result in series [4] is “Stable”.

As to `CCNC(=O)Oc1ccc(Cl)cc1C(=O)Nc1ccc(Cl)cc1`, the “log K” value in series [1] was 0.7695. Further, the IC50 in series [5] was 9.7 µM. The half-life in series [2] is 64 h; in series [3], 43 h. Further, the Stability result in series [4] was “Stable”. Besides, in series [6], the Activity amounted to 94%.

On to `CCCCCCCNC(=O)Oc1ccc(Cl)cc1C(=O)Nc1cccc(Cl)c1`, for which the “log K” value in series [1] amounted to 0.7772. Moreover, the IC50 in series [5] was 4.9 µM. In addition, the values for the half-life in series [2] and in series [3] were 64 h and 43 h, respectively. The Stability result in series [4] was “Stable”. The Activity in series [6] is 94%.

As to `CCCCCCCNC(=O)Oc1ccc(Cl)cc1C(=O)Nc1ccc(Cl)c(Cl)c1`, the “log K” value in series [1] was 1.0667. Also, in series [5], the IC50 stood at 169 µM. Moreover, the half-life was 64 h in series [2] and 43 h in series [3]. In addition, the Stability result in series [4] is reported as “Stable”.

On to `CCCCCCCCNC(=O)Oc1ccc(Cl)cc1C(=O)Nc1ccc(Cl)cc1`, for which the “log K” value in series [1] is listed as 0.7899. Also, in series [5], the 50% inhibitory concentration (IC50) amounted to 7.4 µM. Also, the half-life in series [2] was 64 h; in series [3] it was 43 h. In addition, the Stability result in series [4] is recorded as “Stable”.

For `CCCCCCCCCCCNC(=O)Oc1ccc(Cl)cc1C(=O)Nc1ccc(Cl)c(Cl)c1`, the “log K” value in series [1] is on record as 1.0903. Besides, the figures for the half-life in series [2] and in series [3] were 64 h and 43 h, respectively. The Stability entry in series [4] is “Stable”.

For the molecule `CCCCCCCCNC(=O)Oc1ccc(Cl)cc1C(=O)Nc1cccc(Cl)c1`, in series [1], the “log K” value is 0.7831. Also, in series [5], the half-inhibitory concentration (IC50) turned out to be 10.1 µM. Besides, the half-life in series [2] is 64 h; in series [3] it was 43 h. Further, the Stability result in series [4] is on record as “Stable”.

Consider `CCCCCCCCCNC(=O)Oc1ccc(Cl)cc1C(=O)Nc1ccc(Cl)c(Cl)c1`, for which the “log K” value in series [1] is given as 1.088. For the same molecule, the IC50 in series [5] stood at 506 µM. In addition, the half-life is 64 h in series [2] and 43 h in series [3]. Further, the Stability result in series [4] is given as “Stable”.

On to `CCCCCCCCCCCNC(=O)Oc1ccc(Cl)cc1C(=O)Nc1ccc(Cl)cc1`, for which the “log K” value in series [1] was 0.7947. In addition, in series [5], the IC50 is 10.5 µM. The half-life in series [2] was 64 h; in series [3], 43 h. Further, the Stability result in series [4] is “Stable”.

Take `CCNC(=O)Oc1ccc(Cl)cc1C(=O)Nc1cccc(Cl)c1`: the “log K” value in series [1] was found to be 0.7523. Besides, in series [5], the IC50 came out at 15.6 µM. Further, the half-life in series [2] is 64 h; in series [3], 43 h. Besides, the Stability entry in series [4] is reported as “Stable”.

As for `CN(C)C(=O)Nc1ccc(Cl)c(Cl)c1` [DCMU], in series [1], the “log K” value came out at 0.47. Besides, the half-inhibitory concentration (IC50) in series [5] turned out to be 1.9 µM.

Take `CCCCCNC(=O)Oc1ccc(Cl)cc1C(=O)Nc1cccc(Cl)c1`: the “log K” value in series [1] is 0.7732. Also, the IC50 in series [5] turned out to be 5.4 µM. Further, the half-life in series [2] is 64 h; in series [3], 43 h. In series [4], the Stability result is reported as “Stable”.

Regarding `CCCCNC(=O)Oc1ccc(Cl)cc1C(=O)Nc1cccc(Cl)c1`, in series [1], the “log K” value turned out to be 0.7611. Moreover, in series [5], the IC50 is 13.4 µM. The half-life is 64 h in series [2] and 43 h in series [3]. Also, the Stability entry in series [4] is recorded as “Stable”.

On to `CCCCCCNC(=O)Oc1ccc(Cl)cc1C(=O)Nc1ccc(Cl)cc1`, for which, in series [1], the “log K” value is given as 0.7859. The IC50 in series [5] is 6.3 µM. Besides, the half-life was 64 h in series [2] and 43 h in series [3]. The Stability entry in series [4] was “Stable”.

Consider `CCCCCCCCCCCNC(=O)Oc1ccc(Cl)cc1C(=O)Nc1cccc(Cl)c1`, for which the “log K” value in series [1] is listed as 0.7902. Moreover, in series [5], the IC50 was 18.3 µM. Further, the half-life in series [2] is 64 h; in series [3], 43 h. Also, in series [4], the Stability result was “Stable”.

For `CCCCCCCCNC(=O)Oc1ccc(Cl)cc1C(=O)Nc1ccc(Cl)c(Cl)c1`, the “log K” value in series [1] was 1.0845. In addition, in series [5], the 50% inhibitory concentration (IC50) came to 432 µM. The half-life in series [2] was 64 h; in series [3] it was 43 h. The Stability entry in series [4] is listed as “Stable”.

Take `CCCCCCCCCNC(=O)Oc1ccc(Cl)cc1C(=O)Nc1ccc(Cl)cc1`: the “log K” value in series [1] is 0.7919. In addition, the IC50 in series [5] came to 8 µM. Also, the values for the half-life in series [2] and in series [3] were 64 h and 43 h, respectively. Besides, the Stability result in series [4] was “Stable”.

In the case of `CCCCCNC(=O)Oc1ccc(Cl)cc1C(=O)Nc1ccc(Cl)c(Cl)c1`, the “log K” value in series [1] is on record as 1.0601. For the same molecule, in series [5], the IC50 stood at 99.2 µM. In addition, the values for the half-life in series [2] and in series [3] were 64 h and 43 h, respectively. Besides, the Stability result in series [4] was “Stable”.

These data come from ChEMBL document CHEMBL3046818, “Photosynthesis-Inhibiting efficiency of 4-chloro-2-(chlorophenylcarbamoyl)phenyl alkylcarbamates” (Bioorg Med Chem Lett, 2011).
